Measurements published in ChEMBL document CHEMBL4689842, “EUbOPEN Chemogenomics Library wave 1” (2021).

Test system: Fibroblast
Assay: Multiplex assay against human fibroblast
Assay type: toxicity, cell-based
Procedure, shortened: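 Phenotypes for tubulin, mitochondrial mass and membrane permeability are expressed as per cents of healthy-nucleus cells. Cells were stained live at seeding with Hoechst33342, BioTracker Green Microtubule Cytoskeleton Dye, MitoTracker Red and Annexin V Alexa Fluor 680, then imaged after compound addition on a CQ1 microscope at 37°C and 5% CO2. Machine-learning gating in CellPathfinder separated Hoechst high-intensity objects from normal cells, divided normal cells by nuclear state (healthy, pyknosed, fragmented) and divided pyknosed cells into mitotic or apoptotic.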

[1] = 12 h, 1 µM, compound concentration 1 uM, replicate 1
[2] = 12 h, 1 µM, compound concentration 1 uM, replicate 2
[3] = 12 h, 10 µM, compound concentration 10 uM, replicate 1
[4] = 12 h, 10 µM, compound concentration 10 uM, replicate 2
[5] = 24 h, 1 µM, compound concentration 1 uM, replicate 1
[6] = 24 h, 1 µM, compound concentration 1 uM, replicate 2
[7] = 24 h, 10 µM, compound concentration 10 uM, replicate 1
[8] = 24 h, 10 µM, compound concentration 10 uM, replicate 2
[9] = 48 h, 1 µM, compound concentration 1 uM, replicate 1
[10] = 48 h, 1 µM, compound concentration 1 uM, replicate 2
[11] = 48 h, 10 µM, compound concentration 10 uM, replicate 1
[12] = 48 h, 10 µM, compound concentration 10 uM, replicate 2

## Cc1nc(-c2ccc(-c3ccc(C(=O)N4CCc5cc6c(cc54)C4(CCN(C)CC4)CO6)cc3)c(C)c2)no1 [SB-224289]
[1]
  Population Apoptotic (%): 66%
  Population Fragmented Nuclei (%): 35%
  Population Healthy Nuclei (%): 33%
  Population Hoechst High Intensity Objects (%): 7%
  Population Membrane Permeable-Phenotype (%): 18%
  Population Mitochondria Different-Phenotype (%): 25%
  Population Mitotic Cells (%): 33%
  Population Normal (%): 92%
  Population Pyknosed Nuclei (%): 31%
  Population Tubulin-Different-Phenotype (%): 75%
  Total Cell Count: 188
[2]
  Population Apoptotic (%): 28%
  Population Fragmented Nuclei (%): 4%
  Population Healthy Nuclei (%): 81%
  Population Hoechst High Intensity Objects (%): 12%
  Population Membrane Permeable-Phenotype (%): 10%
  Population Mitochondria Different-Phenotype (%): 42%
  Population Mitotic Cells (%): 71%
  Population Normal (%): 87%
  Population Pyknosed Nuclei (%): 14%
  Population Tubulin-Different-Phenotype (%): 37%
  Total Cell Count: 65
[3]
  Population Apoptotic (%): 71%
  Population Fragmented Nuclei (%): 34%
  Population Healthy Nuclei (%): 40%
  Population Hoechst High Intensity Objects (%): 15%
  Population Membrane Permeable-Phenotype (%): 5%
  Population Mitochondria Different-Phenotype (%): 62%
  Population Mitotic Cells (%): 28%
  Population Normal (%): 84%
  Population Pyknosed Nuclei (%): 24%
  Population Tubulin-Different-Phenotype (%): 89%
  Total Cell Count: 213
[4]
  Population Apoptotic (%): 63%
  Population Fragmented Nuclei (%): 7%
  Population Healthy Nuclei (%): 77%
  Population Hoechst High Intensity Objects (%): 11%
  Population Membrane Permeable-Phenotype (%): 54%
  Population Mitochondria Different-Phenotype (%): 100%
  Population Mitotic Cells (%): 36%
  Population Normal (%): 88%
  Population Pyknosed Nuclei (%): 15%
  Population Tubulin-Different-Phenotype (%): 100%
  Total Cell Count: 56
[5]
  Population Apoptotic (%): 65%
  Population Fragmented Nuclei (%): 32%
  Population Healthy Nuclei (%): 41%
  Population Hoechst High Intensity Objects (%): 14%
  Population Membrane Permeable-Phenotype (%): 20%
  Population Mitochondria Different-Phenotype (%): 27%
  Population Mitotic Cells (%): 34%
  Population Normal (%): 85%
  Population Pyknosed Nuclei (%): 25%
  Population Tubulin-Different-Phenotype (%): 79%
  Total Cell Count: 202
[6]
  Population Apoptotic (%): 0%
  Population Fragmented Nuclei (%): 15%
  Population Healthy Nuclei (%): 77%
  Population Hoechst High Intensity Objects (%): 9%
  Population Membrane Permeable-Phenotype (%): 6%
  Population Mitochondria Different-Phenotype (%): 38%
  Population Mitotic Cells (%): 100%
  Population Normal (%): 90%
  Population Pyknosed Nuclei (%): 7%
  Population Tubulin-Different-Phenotype (%): 22%
  Total Cell Count: 73
[7]
  Population Apoptotic (%): 78%
  Population Fragmented Nuclei (%): 35%
  Population Healthy Nuclei (%): 25%
  Population Hoechst High Intensity Objects (%): 17%
  Population Membrane Permeable-Phenotype (%): 2%
  Population Mitochondria Different-Phenotype (%): 61%
  Population Mitotic Cells (%): 21%
  Population Normal (%): 82%
  Population Pyknosed Nuclei (%): 38%
  Population Tubulin-Different-Phenotype (%): 66%
  Total Cell Count: 186
[8]
  Population Apoptotic (%): 76%
  Population Fragmented Nuclei (%): 16%
  Population Healthy Nuclei (%): 56%
  Population Hoechst High Intensity Objects (%): 11%
  Population Membrane Permeable-Phenotype (%): 86%
  Population Mitochondria Different-Phenotype (%): 100%
  Population Mitotic Cells (%): 23%
  Population Normal (%): 88%
  Population Pyknosed Nuclei (%): 26%
  Population Tubulin-Different-Phenotype (%): 100%
  Total Cell Count: 63
[9]
  Population Apoptotic (%): 68%
  Population Fragmented Nuclei (%): 44%
  Population Healthy Nuclei (%): 46%
  Population Hoechst High Intensity Objects (%): 21%
  Population Membrane Permeable-Phenotype (%): 8%
  Population Mitochondria Different-Phenotype (%): 6%
  Population Mitotic Cells (%): 31%
  Population Normal (%): 78%
  Population Pyknosed Nuclei (%): 8%
  Population Tubulin-Different-Phenotype (%): 50%
  Total Cell Count: 277
[10]
  Population Apoptotic (%): 0%
  Population Fragmented Nuclei (%): 48%
  Population Healthy Nuclei (%): 50%
  Population Hoechst High Intensity Objects (%): 27%
  Population Membrane Permeable-Phenotype (%): 12%
  Population Mitochondria Different-Phenotype (%): 3%
  Population Mitotic Cells (%): 100%
  Population Normal (%): 72%
  Population Pyknosed Nuclei (%): 0%
  Population Tubulin-Different-Phenotype (%): 56%
  Total Cell Count: 169
[11]
  Population Apoptotic (%): 90%
  Population Fragmented Nuclei (%): 46%
  Population Healthy Nuclei (%): 21%
  Population Hoechst High Intensity Objects (%): 33%
  Population Membrane Permeable-Phenotype (%): 30%
  Population Mitochondria Different-Phenotype (%): 50%
  Population Mitotic Cells (%): 10%
  Population Normal (%): 66%
  Population Pyknosed Nuclei (%): 31%
  Population Tubulin-Different-Phenotype (%): 85%
  Total Cell Count: 142
[12]
  Population Apoptotic (%): 100%
  Population Fragmented Nuclei (%): 47%
  Population Healthy Nuclei (%): 15%
  Population Hoechst High Intensity Objects (%): 29%
  Population Membrane Permeable-Phenotype (%): 14%
  Population Mitochondria Different-Phenotype (%): 85%
  Population Mitotic Cells (%): 0%
  Population Normal (%): 70%
  Population Pyknosed Nuclei (%): 36%
  Population Tubulin-Different-Phenotype (%): 71%
  Total Cell Count: 127
